In ChEMBL document CHEMBL1130251, “Enzymatic properties of the unnatural beta-L-enantiomers of 2',3'-dideoxyadenosine and 2',3'-didehydro-2',3'-dideoxyadenosine” (J Med Chem, 1997):

How the values were obtained:
Adenosine deaminase = biological target: T1, Adenosine deaminase (Bos taurus, UniProt P56658); assay: inhibitory activity against Adenosine deaminase
T1 sequence (P56658 whole entry): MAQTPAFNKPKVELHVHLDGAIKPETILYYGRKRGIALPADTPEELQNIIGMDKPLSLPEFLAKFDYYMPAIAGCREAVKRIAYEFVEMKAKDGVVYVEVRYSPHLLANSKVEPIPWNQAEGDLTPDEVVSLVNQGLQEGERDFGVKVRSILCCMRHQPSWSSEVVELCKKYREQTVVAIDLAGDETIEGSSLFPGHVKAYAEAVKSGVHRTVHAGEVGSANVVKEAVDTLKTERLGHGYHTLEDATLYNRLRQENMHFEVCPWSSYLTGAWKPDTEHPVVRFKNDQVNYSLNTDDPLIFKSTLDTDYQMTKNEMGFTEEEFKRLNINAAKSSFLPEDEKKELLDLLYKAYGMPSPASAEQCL
Procedure, shortened: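 Adenosine deaminase (calf intestinal mucosa, type VIII) at 37 °C in 50 mM phosphate pH 7.5. Substrate tests used 20–80 μM nucleoside and 0.01–1 unit enzyme, with HPLC product analysis. Inhibition was read by UV spectrometry with adenosine 20–100 μM. Ki was taken from Lineweaver–Burk plots assuming competitive inhibition.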

[1] = Half life of the compound; type: ADME
Procedure, shortened: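 Deamination by calf intestinal mucosa adenosine deaminase (type VIII) at 37 °C in 50 mM phosphate buffer pH 7.5. Substrate 20–80 μM with 0.01–1 unit of enzyme depending on substrate. Conversion followed over time by HPLC on C-18 with a phosphate pH 6 / acetonitrile gradient, which also confirmed the deaminated nucleoside as sole product.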

Ki (Adenosine deaminase) [µM] | half-life [1] [h] | Compound
120 | – | Nc1ncnc2c1ncn2[C@H]1CC[C@@H](CO)O1
– | 74.4 | Nc1ncnc2c1ncn2[C@H]1C=C[C@@H](CO)O1
